Measurements from ChEMBL document CHEMBL1146177, “Total synthesis and biological evaluation of viscolin, a 1,3-diphenylpropane as a novel potent anti-inflammatory agent” (Bioorg Med Chem Lett, 2006).
pIC50: −log10 of the molar value.

Key:
[1] = test system: BV-2; assay: Inhibition of NOS-dependent nitric oxide production in mouse BV2 cells; format: functional, cell-based
Outline: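 Murine BV2 microglial cells. NOX activity was read as ROS production and NOS activity as NO production. DPI (NOX inhibitor) and L-NAME (NOS inhibitor) served as positive controls. IC50 is the mean ± SEM of 5–6 experiments on different days with cells from different passages.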

[2] = Inhibition of PMA-induced ROS production in human leukocytes at 25 uM; format: functional; conditions: Leukocyte
[3] = Inhibition of PMA plus ionomycin-induced IFN-gamma production in human CD8+ leukocytes measured as mean channel fluorescence at 5 uM; format: functional
Outline: (§1)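 Human leukocytes were stimulated with PMA plus ionomycin. IL-2 (CD4+ Th cells) and IFN-γ (CD8+ cells) were measured by intracellular cytokine staining and read as mean channel fluorescence. Significance was tested against activator alone (P<0.05).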

[4] = Inhibition of fMLP-induced ROS production in human leukocytes at 25 uM; format: functional; conditions: Leukocyte
[5] = test system: CD4+ve Th; assay: Inhibition of PMA plus ionomycin-induced IL2 production in human CD4+ Th cells measured as mean channel fluorescence at 25 uM; format: functional; outline: as §1
[6] = test system: CD4+ve Th; assay: Inhibition of PMA plus ionomycin-induced IL2 production in human CD4+ Th cells measured as mean channel fluorescence at 5 uM; format: functional; outline: as §1
[7] = Inhibition of PMA plus ionomycin-induced IFN-gamma production in human CD8+ leukocytes measured as mean channel fluorescence at 25 uM; format: functional; outline: as §1
[8] = Cytotoxicity against microglial cells at 5 uM; conditions: mouse, microglia
[9] = Cytotoxicity against microglial cells at 10 uM; conditions: mouse, microglia
[10] = Cytotoxicity against microglial cells at 25 uM; conditions: mouse, microglia
[11] = test system: BV-2; assay: Inhibition of LPS-induced TNFalpha production in mouse BV2 cells measured as mean channel fluorescence at 5 uM
[12] = test system: BV-2; assay: Inhibition of LPS-induced TNFalpha production in mouse BV2 cells measured as mean channel fluorescence at 25 uM
[13] = test system: BV-2; assay: Inhibition of NADPH oxidase-dependent reactive oxygen species production in mouse BV2 cells
[14] = Inhibition of PMA-induced ROS production in human PMN; format: functional
Outline: (§2)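 Peripheral human neutrophils (PMN) or mononuclear cells (MNC) were stimulated with PMA (a PKC activator) or fMLP to induce ROS. IC50 is the mean ± SEM of 3–5 experiments on different days with cells from different donors.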

[15] = Inhibition of fMLP-induced ROS production in human PMN; format: functional; outline: as §2
[16] = Inhibition of PMA-induced ROS production in human mononuclear leukocytes; format: functional, cell-based; outline: as §2
[17] = Inhibition of fMLP-induced ROS production in human mononuclear leukocytes; format: functional, cell-based; outline: as §2
[18] = DPPH radical scavenging activity; format: functional
[19] = molecular target: T1, Protein kinase C (PKC) (Homo sapiens) (UniProt O94806+P41743+P17252+P05129+Q05655+P05771+Q05513+Q02156+P24723+Q15139+Q04759); assay: Inhibition of PKC in human peripheral leucocytes at 5 uM by ELISA; format: cell-based
Outline: (§3)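 Protein kinase activity in human leukocytes is expressed as % inhibition relative to drug-free samples (taken as 100%). Values are the mean ± SEM of 3 experiments on different days with cells from different donors.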

[20] = Inhibition of fMLP-induced calcium mobilisation in human peripheral leukocytes at 5 uM; format: functional
Outline: (§4)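 Human leukocytes were preloaded with Fura-2, and intracellular Ca2+ rise was followed after fMLP stimulation. Inhibition is expressed as % of the calcium increment in drug-free samples (taken as 100%). Values are the mean ± SEM of 3 experiments on different days with different donors.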

[21] = molecular target: T1, Protein kinase C (PKC) (Homo sapiens); assay: Inhibition of PKC at 25 uM by ELISA; format: protein assay; outline: as §3
[22] = Inhibition of fMLP-induced calcium mobilisation in human peripheral leukocytes at 25 uM; format: functional; outline: as §4

| SMILES | pIC50 [1] | Activity [3] | Activity [5] | Activity [6] | Activity [7] | Activity [8] [%] | Activity [9] [%] | Activity [10] [%] | Activity [11] | Activity [12] | other results |
| --- | --- | --- | --- | --- | --- | --- | --- | --- | --- | --- | --- |
| c1ccc2c(c1)[I+]c1ccccc1-2 [DIPHENYLENEIODONIUM] |  |  |  |  |  |  |  |  |  |  | pIC50 [13]: 4.99 |
| COC(=O)[C@@H](N)CCCNC(=N)N[N+](=O)[O-] [L-NAME] | 4.44 |  |  |  |  |  |  |  |  |  |  |
| O=c1c(O)c(-c2ccc(O)c(O)c2)oc2cc(O)cc(O)c12 [QUERCETIN] |  |  |  |  |  |  |  |  |  |  | pIC50 [14]: 5.26; pIC50 [15]: 5.60; pIC50 [16]: 5.51; pIC50 [17]: 5.40 |
| Cc1c(C)c2c(c(C)c1O)CCC(C)(C(=O)O)O2 (stereo unspecified) [TROLOX] |  |  |  |  |  |  |  |  |  |  | pIC50 [18]: 4.39 |

Now from value to compound, other results behind:

| pIC50 [1] | SMILES | Activity [3] | Activity [5] | Activity [6] | Activity [7] | Activity [8] [%] | Activity [9] [%] | Activity [10] [%] | Activity [11] | Activity [12] | other results |
| --- | --- | --- | --- | --- | --- | --- | --- | --- | --- | --- | --- |
| 4.70 | COc1cc(CCCc2c(OC)cc(OCc3ccccc3)c(OC)c2OC)ccc1OCc1ccccc1 | 59 | 102 | 100 | 65 | 14.6 | 8.9 | 9.6 | 164 | 154 | inhibition at 25 µM [2]: 20%; inhibition at 25 µM [4]: 37% |
| 4.72 | COc1cc(C/C=C/c2c(OC)cc(OCc3ccccc3)c(OC)c2OC)ccc1OCc1ccccc1 | 60 | 103 | 101 | 65 | 8.6 | 8.1 | 10 | 164 | 155 | inhibition at 25 µM [2]: 20%; inhibition at 25 µM [4]: 37% |
| 4.62 | COc1cc(CCCc2c(OC)cc(O)c(OC)c2OC)ccc1O [VISCOLIN] | 72 | 112 | 99 | 67 | 9.6 | 8.9 | 14.6 | 155 | 121 | pIC50 [14]: 4.92; pIC50 [15]: 5.85; pIC50 [16]: 5.08; pIC50 [17]: 5.60; inhibition [19]: 34.4%; inhibition at 5 µM [20]: 36.7%; pIC50 [18]: 4.31; inhibition [21]: 48.8%; inhibition at 25 µM [22]: 53.5%; pIC50 [13]: 4.53 |
